Assay outcomes deposited in PubChem BioAssay by several laboratories.
Only some compounds are listed: those with a hit (about 1.2% of all), similar ones and a draw of the others.
ARFGAP1 inhibitor: inhibitors of rat ARFGAP1 GAP activity, primary screen, biochemical, fluorescence polarization, GDP tracer; AID 651572, 2012; Arfgap1-stimulated ARF1 GTP hydrolysis, GDP FP detection; inhibition, % at 16.5 µM; ADP-ribosylation factor GTPase-activating protein 1 (Rattus norvegicus), Q62848; 0.26% of 360,000 active;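 active = inhibition above a per-plate limit, mean inhibition of low control wells plus 3 SD, cut at about 25% in these data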;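 note: 0% = DMSO wells with enzyme and 100% = wells lacking Arfgap1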
Target sequence (Q62848 1-136 limits assumed): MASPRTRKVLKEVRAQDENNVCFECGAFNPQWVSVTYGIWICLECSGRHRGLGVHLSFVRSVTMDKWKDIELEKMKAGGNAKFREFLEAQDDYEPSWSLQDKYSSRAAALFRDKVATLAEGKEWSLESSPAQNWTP
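Assay system: purified rat His6-Arfgap1 residues 1-136 (GAP domain); Reagent: human Δ17 ARF1 bound to GTP; Dosing: 16.5 µM single point, 1.26% DMSO; Times: GTP hydrolysis reaction 2 h at 25 °C; Signal: FP, GDP Alexa 633 tracer displaced from anti-GDP antibody, 620/688 nm; Measure: % inhibition from polarization.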
procasp3 activ: activators of human procaspase-3 D3A mutant, primary screen, biochemical, absorbance, PC-3 D3A mutant, single concentration; 0.11% of 330,000 active; recombinant procaspase-3 D3A, Ac-DEVD-pNA absorbance 405 nm; Caspase-3 (Homo sapiens), P42574; AID 463141, 2010; activation, % at 8.5 µM;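 active = activation above the mean of all tested compounds plus 3 SD, cut at about 21% in these data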;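 note: 0% = DMSO alone and 100% = DMSO wells spiked with extra 5 µM PC-3 D3A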
Target sequence (P42574 whole entry D9A/D28A/D175A): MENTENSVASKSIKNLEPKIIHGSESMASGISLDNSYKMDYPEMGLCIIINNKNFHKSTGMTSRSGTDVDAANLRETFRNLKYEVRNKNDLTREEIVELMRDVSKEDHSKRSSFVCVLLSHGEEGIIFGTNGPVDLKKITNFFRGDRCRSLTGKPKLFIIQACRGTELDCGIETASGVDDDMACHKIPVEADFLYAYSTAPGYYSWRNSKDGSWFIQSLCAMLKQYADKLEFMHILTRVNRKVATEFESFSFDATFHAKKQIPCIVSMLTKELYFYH
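Assay system: Procaspase-3 D3A mutant, all three cleavage aspartates alanine. Buffer or medium: Zinc-free HEPES saline buffer with Triton X-100. Times: 1 h compound preincubation, 2 h substrate hydrolysis at 25 °C. Measured by: 405 nm absorbance of p-nitroaniline, reads at 0 and 120 min. Read-out basis: percent activation relative to control range. Replicates: singlicate.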
procasp7 counter: procaspase-7 activators, primary screen, counter-screen for procaspase-3 activator project, biochemical, absorbance, HTS, human | recombinant procaspase-7, Ac-DEVD-pNA absorbance 405 nm; D23A/D198A/D206A triple mutant, cannot self-cleave; scale: DMSO 0, 5 µM enzyme 100 | activation, % at 8.5 µM | 0.093% of 330,000 active | AID 463210, 2010;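 active = percent activation above the screen-wide mean plus 3 SD, cut at about 25% in these data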
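Assay system: Uncleavable procaspase-7 mutant enzyme / Input: 2 µM procaspase-7 mutant as dispensed / Dosing: single nominal 8.5 µM compound dose, 0.8% DMSO final / Timing: 1 h enzyme–compound preincubation and 2 h substrate reaction, both 25 °C / Detection: p-Nitroaniline absorbance at 405 nm, read at 0 and 120 min / Replication: singlicate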
ASAP1 inh: inhibitors of human ASAP1 ArfGAP activity, primary screen, biochemical, fluorescence polarization; Arf-GAP with SH3 domain, ANK repeat and PH domain-containing protein 1 (Homo sapiens), …; ASAP1-stimulated ARF1 GTP hydrolysis, GDP FP detection; inhibition, % at 16.5 µM; 0.19% of 360,000 active; AID 624377, 2012; in the data active = inhibition above about 25%;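 note: 0% = vehicle with enzyme and substrate and 100% = no enzyme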
CR mimetic SO: reduction of superoxide in aged yeast, primary screen, HTS; superoxide response (% of plate mean), % at 10 µM; AID 2690, 2010; S. cerevisiae aged cells, superoxide DHE fluorescence; active compounds read low; 0.18% of 330,000 active;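 active = superoxide response under a set limit, about three screen SD below normal, cut at about 65% in these data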;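 note: yeast aged for seven days with compound at 30 °C before DHE staining; 100% = average MFI of all compound-treated wells on the plate with controls excluded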
LANA-H2B inh: blockers of LANA interaction with H2A/H2B – biochemical, FP readout, HTS, primary screen; Protein LANA1 (Human herpesvirus 8 type P (isolate GK18)), Q9QR71; cell-free LANA-H2A/H2B peptide, fluorescence polarization; inhibition, % (concentration not given with the values); 0.6% of 320,000 active; AID 2629, 2010; in the data active = inhibition mostly above about 10%, no sharp cut-off; inactive = mostly below about 6.7%
ASAP1 GAP conf: ASAP1 GAP activity inhibitors, confirmation, biochemical, fluorescence polarization, human, triplicate. shares compounds with ASAP1 inh. ASAP1-stimulated Arf1 GTPase, GDP fluorescence polarization. inhibition, % at 16.5 µM. 37% of 620 active;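 active = mean inhibition over triplicates exceeds the hit threshold derived for the earlier primary screening run, cut at about 25% in these data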
ARFGAP1 confirm: ARFGAP1 inhibitor hit confirmation, biochemical, fluorescence polarization, triplicate. shares compounds with ARFGAP1 inhibitor. ARFGAP1-stimulated ARF1 GTP hydrolysis, GDP tracer FP. inhibition, % at 16.5 µM. 30% of 890 active. AID 651608, 2012;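 active = average inhibition over triplicates above the hit cutoff set in the earlier primary screen, cut at about 25% in these data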;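 note: 0% = Arfgap1 plus ARF1-GTP with DMSO and 100% = wells lacking Arfgap1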
* = called active by the depositor; x = no result shown.

SMILES | ARFGAP1 inhibitor | procasp3 activ | procasp7 counter | ASAP1 inh | CR mimetic SO | LANA-H2B inh | ARFGAP1 confirm | others
CCSc1nnc(C(N)Cc2ccccc2)o1 (stereo unspecified) | -3 | 5 | 7 | 29* | 99 | 1 | x | ASAP1 GAP conf=-2
COC(=O)C1=C(c2cccc(C#N)c2)C[C@@H]2CC[C@H]1N2C(=O)NCCOc1ccc(OC)cc1 | -4 | -3 | -2 | 3 | 99 | 2 | x
CN(c1ccc(OCC(=O)N2CCN(C/C=C/c3ccccc3)CC2)cc1)S(=O)(=O)c1cccs1 | 27* | 7 | -3 | -12 | 98 | -1 | 4
CC1=C(C)CC2(CC1)C(=O)NC(=O)NC2=O | -6 | x | x | -11 | x | x | x
Cc1ccc(/C=C2\C(=O)NC(=O)N(Cc3ccccc3Cl)C2=O)o1 | 2 | -6 | -24 | 28* | 103 | 3 | x | ASAP1 GAP conf=8
C[C@]12CC[C@H](O)C[C@@H]1CC[C@@H]1[C@@H]2CC[C@]2(C)C(=O)CC[C@@H]12 | 7 | -5 | -2 | 0 | 70 | 1 | x
COc1ccc(C(=O)NC(=S)N2C[C@H]3C[C@H](C2)c2cccc(=O)n2C3)cc1 | 34* | 3 | -2 | 3 | 77 | 2 | 7
CCOC(=O)c1ccccc1NC(=O)c1c(O)[nH]c(=S)[nH]c1=O | -4 | 1 | -2 | 0 | x | -1 | x
CC(C)OC(=O)C1C(c2ccc(I)cc2)CC2CCC1N2C (stereo unspecified) | 7 | x | x | 4 | x | x | x
Cc1ccccc1-n1c(O)c(/C=N/Nc2nc3c(c(=O)n(C)c(=O)n3C)n2C)c(=O)[nH]c1=S | 26* | -3 | -1 | 1 | 104 | -5 | 4
COc1ccc(C2=CC(c3ccc4c(c3)OCO4)c3c(c4ccccc4oc3=O)O2)cc1OC (stereo unspecified) | -5 | x | x | 8 | x | x | x
C[C@]12CCC3[C@@H](CC[C@@H]4C[C@H](O)CC[C@]34C)[C@@H]1CCC2=O (stereo partly specified) | -6 | 0 | 7 | -6 | 66 | -10 | x
Clc1ccc(COC(Cn2ccnc2)c2ccc(Cl)cc2Cl)cc1 (stereo unspecified) | 1 | 1 | 2 | -9 | 104 | -6 | x
OC12Oc3ccccc3C=C1N1CCC2CC1 (stereo unspecified) | 25* | 4 | -2 | -5 | 107 | -4 | 4
CCOC(=O)c1c(NS(=O)(=O)c2ccccc2)n(CCCOC)c2nc3ccccc3nc12 | 34* | -13 | -23 | 4 | 99 | 1 | -10
Cc1ccc(C2=NCC(=O)Nc3ccc(Br)cc32)cc1 | 6 | 4 | 0 | 11 | 110 | 0 | x
COP(=O)(OC)C(NC(C)=O)C(Cl)(Cl)Cl (stereo unspecified) | 14 | 2 | 6 | 26* | 107 | -1 | x | ASAP1 GAP conf=4
Clc1ccc(C(c2ccc(Cl)cc2)n2cc[n+](CC(OCc3ccc(Cl)cc3Cl)c3ccc(Cl)cc3Cl)c2)cc1 (stereo unspecified) | 28* | -6 | -2 | 20 | 110 | -28 | 81*
Cc1nc2ccccc2c(=O)n1-c1cccc([N+](=O)[O-])c1 | -10 | 6 | 5 | 4 | 106 | 4 | x
